# pIC50: −log10 of the molar value.
# Tests used:
# PC-3 = experiment: In vitro inhibitory concentration against PC-3 cell line in MTT assay was determined after 3 days incubation; format: functional, cell-based; settings: Homo sapiens, PC-3, 72 h
# Procedure, shortened: (§1)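 MTT viability read-out in 96-well format, per Mosmann's method. Values are means of three experiments.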
# SK-OV-3 = experiment: In vitro inhibitory concentration against SKOV3 cell line in MTT assay was determined after 3 days incubation; format: functional, cell-based; settings: Homo sapiens, SK-OV-3, 72 h; procedure, shortened: as §1
# U373 MG = experiment: In vitro inhibitory concentration against U373MG cell line in MTT assay was determined after 3 days incubation; format: functional, cell-based, U-373MG ATCC; settings: Homo sapiens, 72 h; procedure, shortened: as §1
Compound,pIC50 (PC-3),pIC50 (SK-OV-3),pIC50 (U373 MG)
COc1cc(C(=O)O[C@@H]2Cc3c(O)cc(O)cc3O[C@@H]2c2ccc(O)c(O)c2)cc(OC)c1OC,4.29,4.30,4.24
O=C(O[C@@H]1Cc2c(O)cc(O)cc2O[C@@H]1c1ccc(O)c(O)c1)c1cc(O)c(O)c(O)c1 [EPICATECHIN GALLATE],3.77,3.73,3.80
Oc1cc(O)c2c(c1)O[C@H](c1ccc(O)c(O)c1)[C@H](O)C2 [(-)-EPICATECHIN],< 3.30,< 3.30,< 3.30
O=C(O[C@@H]1Cc2c(O)cc(O)cc2O[C@@H]1c1ccc(O)c(O)c1)c1ccc(OC(F)(F)F)cc1,4.34,4.33,4.30
COc1cc(CO[C@@H]2Cc3c(O)cc(O)cc3O[C@@H]2c2ccc(O)c(O)c2)cc(OC)c1OC,4.49,4.42,4.53
O=C(O[C@@H]1Cc2c(O)cc(O)cc2O[C@@H]1c1ccc(O)c(O)c1)c1cc(F)c(F)c(F)c1,4.14,4.21,4.23
O=C(O[C@@H]1Cc2c(O)cc(O)cc2O[C@@H]1c1ccc(O)c(O)c1)c1cc(F)cc(F)c1,4.23,4.11,4.19

# Source: ChEMBL document CHEMBL1137907, “Anticancer activity of 3-O-acyl and alkyl-(-)-epicatechin derivatives” (Bioorg Med Chem Lett, 2004)
